Experimental data reported in ChEMBL document CHEMBL1141352, “Microbial transformation of cephalomannine by Luteibacter sp” (J Nat Prod, 2007).

Legend:
Type in all cases: functional, cell-based
HCT-8 = assay: Cytotoxicity against human HCT8 cells by MTT assay
Method in brief: (§1)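 Cells kept in RPMI 1640 with 10% FBS, penicillin 100 units/mL and streptomycin 100 μg/mL, at 37 °C in humidified 5% CO2. Seeded at 1200 cells/well; compounds added after 24 h and incubated 96 h. Tested at 10^-5 to 10^-9 M (five concentrations) from DMSO stocks, with 0.1% DMSO final, in triplicate wells. Viability by MTT formazan absorbance at 570 nm.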

Bel-7402 = assay: Cytotoxicity against human Bel7402 cells by MTT assay; method in brief: as §1
BGC-823 = assay: Cytotoxicity against human BGC823 cells by MTT assay; method in brief: as §1
A549 = assay: Cytotoxicity against human A549 cells by MTT assay; method in brief: as §1
A2780 = assay: Cytotoxicity against human A2780 cells by MTT assay; method in brief: as §1

SMILES | IC50 (HCT-8) [nM] | IC50 (Bel-7402) [nM] | IC50 (BGC-823) [nM] | IC50 (A549) [nM] | IC50 (A2780) [nM]
C/C=C(\C)C(=O)N[C@@H](c1ccccc1)[C@@H](O)C(=O)O[C@H]1C[C@@]2(O)[C@@H](OC(=O)c3ccccc3)[C@@H]3[C@]4(OC(C)=O)CO[C@@H]4C[C@H](O)[C@@]3(C)C(=O)[C@H](OC(C)=O)C(=C1C)C2(C)C [CEPHALOMANNINE] | 310 | 920 | 100 | 100 | 100
C/C=C(/C)C(=O)N[C@@H](c1ccccc1)[C@@H](O)C(=O)O[C@H]1C[C@@]2(O)[C@@H](OC(=O)c3ccccc3)[C@@H]3[C@]4(OC(C)=O)CO[C@@H]4C[C@@H](O)[C@@]3(C)C(=O)[C@H](O)C(=C1C)C2(C)C | 2230 | 3530 | 790 | 3240 | 350
CCC(C)C(=O)N[C@@H](c1ccccc1)[C@@H](O)C(=O)O[C@H]1C[C@@]2(O)[C@@H](OC(=O)c3ccccc3)[C@@H]3[C@]4(OC(C)=O)CO[C@@H]4C[C@@H](O)[C@@]3(C)C(=O)[C@H](OC(C)=O)C(=C1C)C2(C)C (stereo not given in full) | 1570 | 3300 | 530 | 2240 | 650
C/C=C(\C)C(=O)N[C@@H](c1ccccc1)[C@@H](O)C(=O)O[C@H]1C[C@@]2(O)[C@@H](OC(=O)c3ccccc3)[C@@H]3[C@]4(OC(C)=O)CO[C@@H]4C[C@H](O)[C@@]3(C)C(=O)[C@H](O)C(=C1C)C2(C)C | 3290 | 2690 | 100 | > 10000 | 90
CC(=O)O[C@@]12CO[C@@H]1C[C@@H](O)[C@@]1(C)C(=O)C(=O)C3=C(C)[C@@H](O)C[C@@](O)([C@@H](OC(=O)c4ccccc4)[C@H]21)C3(C)C | > 10000 | > 10000 | 1380 | > 10000 | 4890
CC(=O)O[C@H]1C(=O)[C@]2(C)[C@@H](O[C@H]3OC[C@@H](O)[C@H](O)[C@H]3O)C[C@H]3OC[C@@]3(OC(C)=O)[C@H]2[C@H](OC(=O)c2ccccc2)[C@]2(O)C[C@H](O)C(C)=C1C2(C)C | > 10000 | > 10000 | > 10000 | > 10000 | > 10000
CC(=O)O[C@H]1C(=O)[C@@]2(C)[C@H]([C@H](OC(=O)c3ccccc3)[C@]3(O)C[C@H](OC(=O)[C@H](O)[C@@H](NC(=O)c4ccccc4)c4ccccc4)C(C)=C1C3(C)C)[C@]1(OC(C)=O)CO[C@@H]1C[C@@H]2O [PACLITAXEL] | 37 | 100 | 7 | 19 | 6.3
C/C=C(/C)C(=O)N[C@@H](c1ccccc1)[C@@H](O)C(=O)O[C@H]1C[C@@]2(O)[C@@H](OC(=O)c3ccccc3)[C@@H]3[C@]4(OC(C)=O)CO[C@@H]4C[C@@H](O)[C@@]3(C)C(=O)[C@H](OC(C)=O)C(=C1C)C2(C)C | 230 | 690 | 90 | 90 | 70
